Reference: ChEMBL document CHEMBL3351592, “Marine spongian sesquiterpene phenols, dictyoceratin-C and smenospondiol, display hypoxia-selective growth inhibition against cancer cells” (2014)
Active and inactive are the calls of the source. The calls are words filed in the database; no cut-off is given here.

Legend:
[1] = tested on: DU-145; experiment: Antiproliferative activity against human DU145 cells assessed as growth inhibition under hypoxic condition at 1 to 30 uM after 24 hrs by MTT assay; assay type: functional, cell-based
[2] = tested on: DU-145; experiment: Antiproliferative activity against human DU145 cells assessed as growth inhibition under hypoxic condition after 24 hrs by MTT assay; assay type: functional, cell-based
Procedure, shortened: (§1)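 DU145 cells in RPMI 1640 with 10% heat-inactivated FBS, seeded at 1×10^4 cells/well, settled 4 h at 37 °C in 5% CO2. Then held 12 h either normoxic or hypoxic (94% N2, 5% CO2, 1% O2). Compound added and incubated a further 24 h under the same condition. Read by MTT; inhibition expressed as % of parallel negative controls. Mean ± SD of 3 experiments in triplicate.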

[3] = tested on: DU-145; experiment: Antiproliferative activity against human DU145 cells assessed as maximal growth inhibition under hypoxic condition at 10 uM after 24 hrs by MTT assay; assay type: functional; conditions: DU-145, 24 h; procedure, shortened: as §1
[4] = tested on: DU-145; experiment: Antiproliferative activity against human DU145 cells assessed as growth inhibition under hypoxic condition at 30 uM after 24 hrs by MTT assay; assay type: functional, cell-based; procedure, shortened: as §1
[5] = tested on: DU-145; experiment: Antiproliferative activity against human DU145 cells assessed as growth inhibition under normoxic condition at 30 uM after 24 hrs by MTT assay; assay type: functional, cell-based; procedure, shortened: as §1
[6] = tested on: DU-145; experiment: Inhibition of hypoxia-induced accumulation of HIF-1alpha in human DU145 cells at 10 to 30 uM after 24 hrs by Western blotting analysis; assay type: functional, cell-based
Procedure, shortened: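 DU145 cells at 40% confluence pre-incubated 12 h normoxic (5% CO2, 37 °C) or hypoxic (94% N2, 5% CO2, 1% O2). Then treated 24 h under the same condition. Cells rinsed in ice-cold PBS and lysed in Tris-HCl pH 7.5 buffer with EDTA, PMSF, NaF, vanadate, SDS and protease/phosphatase inhibitors. Lysates run on SDS-PAGE and blotted with anti-HIF-1α and anti-β-actin. ECL detection.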

[7] = tested on: DU-145; experiment: Inhibition of hypoxia-induced of VEGF production in human DU145 cells at 10 to 30 uM after 24 hrs by Western blotting analysis; assay type: functional, cell-based
Procedure, shortened: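 DU145 cells at 40% confluence pre-incubated 12 h normoxic or hypoxic (1% O2), then treated 24 h. Medium incubated 12 h at 4 °C with anti-VEGF antibody, then with protein G agarose for 2 h at 4 °C. Beads washed 4 times in lysis buffer and boiled 5 min in SDS sample buffer. Run on SDS-PAGE, Western blotted, ECL detection.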

COC1=CC(=O)C(O)=C(C[C@@]2(C)CC[C@]3(C)C(C)=CCC[C@H]3[C@H]2C)C1=O
inhibition [1]: inactive

C=C1CCC[C@H]2[C@](C)(Cc3cc(C(=O)OC)ccc3O)[C@@H](C)CC[C@]12C
inhibition [2]: Dose-dependent effect | inhibition at 10 µM [3]: 43% | inhibition [4]: Active | inhibition [5]: Active | inhibition [6]: Active | inhibition [7]: Active

C=C1CCC[C@H]2[C@](C)(CC3=C(O)C(=O)C=C(NCCc4ccccc4)C3=O)[C@@H](C)CC[C@@]12C
inhibition [1]: inactive

C=C1CCC[C@H]2[C@](C)(CC3=C(O)C(=O)C=C(NCC(C)C)C3=O)[C@@H](C)CC[C@]12C
inhibition [1]: inactive

C=C1CCC[C@H]2[C@](C)(Cc3cc(C(=O)OC)cc(O)c3O)[C@@H](C)CC[C@]12C
inhibition [2]: Dose-dependent effect

C=C1CCC[C@H]2[C@](C)(CC3=C(O)C(=O)C=C(OC)C3=O)[C@@H](C)CC[C@]12C
inhibition [1]: inactive

CC1=CCC[C@H]2[C@@H](C)[C@@](C)(CC3=C(O)C(=O)C=C(N)C3=O)CC[C@]12C
inhibition [1]: inactive | inhibition [6]: inactive | inhibition [7]: inactive

C=C1CCC[C@H]2[C@](C)(CC3=C(O)C(=O)C=C(NCC(C)C)C3=O)[C@@H](C)CC[C@@]12C
inhibition [1]: inactive
